pIC50: −log10 of the molar value. The source made the active and inactive calls. No cut-off for these calls is given here.
Columns and labels:
[1] = system: MCF7; assay: Induction of apoptosis in human MCF7 cells assessed as late apoptotic cells at 0.2 uM incubated for 48 hrs by annexin V-FITC and propidium iodide staining based flow cytometry analysis (reference value: 9.2 %); type: functional
[2] = system: HUVEC; assay: Cytotoxicity against HUVEC cells assessed as reduction in cell viability incubated for 72 hrs by SRB assay; type: cell-based; details: Homo sapiens
Procedure, shortened: (§1)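 Normal cells exposed to a range of compound concentrations for 72 h at 37 °C in 5% CO₂. Cells TCA-fixed and viability read by SRB protein staining, normalized to day-0 and negative-control OD. IC50 from non-linear regression; values are means of triplicate measurements.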

[3] = system: MCF7; assay: Inhibition of PI3K in human MCF7 cells assessed as decrease in p-Akt/Akt ratio at 0.1 to 10 uM by Western blot analysis; details: dose microM 0.1-10
[4] = biological target: T1, Phosphatidylinositol 4,5-bisphosphate 3-kinase catalytic subunit delta isoform (Homo sapiens, UniProt O00329); assay: Inhibition of PI3Kdelta (unknown origin) using lipid as substrate incubated for 15 mins followed by substrate addition and measured after 60 mins ADPGloTM reagent based assay
T1 sequence (O00329 whole entry): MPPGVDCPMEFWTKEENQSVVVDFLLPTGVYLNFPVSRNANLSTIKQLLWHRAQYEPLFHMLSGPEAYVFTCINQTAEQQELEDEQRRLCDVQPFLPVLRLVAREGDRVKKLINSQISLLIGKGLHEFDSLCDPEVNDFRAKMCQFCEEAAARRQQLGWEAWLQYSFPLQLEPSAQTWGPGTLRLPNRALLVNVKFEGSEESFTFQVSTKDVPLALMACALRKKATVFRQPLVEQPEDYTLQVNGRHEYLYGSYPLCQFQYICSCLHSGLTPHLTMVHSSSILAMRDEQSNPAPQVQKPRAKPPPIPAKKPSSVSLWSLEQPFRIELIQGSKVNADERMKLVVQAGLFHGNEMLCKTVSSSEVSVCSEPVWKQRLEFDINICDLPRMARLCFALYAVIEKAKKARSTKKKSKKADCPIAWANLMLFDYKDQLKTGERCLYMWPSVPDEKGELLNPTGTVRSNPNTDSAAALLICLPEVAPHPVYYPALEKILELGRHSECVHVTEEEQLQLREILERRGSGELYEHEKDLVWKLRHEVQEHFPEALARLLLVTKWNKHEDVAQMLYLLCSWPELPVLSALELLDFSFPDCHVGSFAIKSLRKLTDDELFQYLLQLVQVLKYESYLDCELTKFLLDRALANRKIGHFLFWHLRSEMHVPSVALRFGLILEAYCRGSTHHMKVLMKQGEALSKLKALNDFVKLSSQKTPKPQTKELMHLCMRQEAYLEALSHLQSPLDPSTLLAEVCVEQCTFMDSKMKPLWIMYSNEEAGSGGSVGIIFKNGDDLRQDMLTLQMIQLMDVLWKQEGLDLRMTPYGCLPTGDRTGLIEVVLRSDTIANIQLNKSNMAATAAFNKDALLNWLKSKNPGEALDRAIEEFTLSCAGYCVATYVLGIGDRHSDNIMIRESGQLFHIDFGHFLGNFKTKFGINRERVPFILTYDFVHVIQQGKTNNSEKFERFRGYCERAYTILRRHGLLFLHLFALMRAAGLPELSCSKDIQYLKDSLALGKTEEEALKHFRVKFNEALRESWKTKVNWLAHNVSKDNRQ
Procedure, shortened: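 ADP-Glo luminescent readout of ADP formed. Isoforms tested: p110α/p85α, p110β/p85α, p120γ and p110δ/p85α, each in PI3K reaction buffer with lipid substrate. Enzyme preincubated with compound for 15 min at room temperature. ADP-Glo reagent added for 40 min, then detection reagent for 40 min. IC50 from normalized nonlinear dose–response fit.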

[5] = system: MCF7; assay: Induction of apoptosis in human MCF7 cells assessed as viable cells at 0.8 uM incubated for 48 hrs by annexin V-FITC and propidium iodide staining based flow cytometry analysis (reference value: 87.7 %); type: functional; details: read-out: Activity
[6] = system: MCF7; assay: Induction of apoptosis in human MCF7 cells assessed as early apoptotic cells at 0.8 uM incubated for 48 hrs by annexin V-FITC and propidium iodide staining based flow cytometry analysis (reference value: 2.7 %); type: functional
[7] = system: MCF7; assay: Induction of apoptosis in human MCF7 cells assessed as chromatin condensation at 0.2 to 0.8 uM incubated for 48 hrs by Hoechst 33342 staining based fluorescence microscopic analysis; type: functional, cell-based; details: dose microM 0.2-0.8, time 48.0 hrs
Procedure, shortened: (§2)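 MCF-7 cells seeded at 2×10⁵ per well in 6-well plates and allowed to settle 12 h. Treated 48 h, with medium-only controls. Stained with Hoechst 33342 for 30 min, washed, and nuclear morphology imaged by fluorescence microscopy.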

[8] = system: MCF7; assay: Inhibition of colony formation in human MCF7 cells at 0.2 to 0.8 uM incubated for 72 hrs by crystal violet staining based assay; type: functional, cell-based; details: dose microM 0.2-0.8, time 72.0 hrs
Procedure, shortened: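 MCF-7 cells seeded at 3×10³ cells per well in 6-well plates. Exposed to 0, 0.2, 0.4 or 0.8 μM for 72 h, then grown one week in drug-free medium. Colonies stained with crystal violet and photographed.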

[9] = system: MCF7; assay: Induction of apoptosis in human MCF7 cells assessed as necrotic cells at 0.2 uM incubated for 48 hrs by annexin V-FITC and propidium iodide staining based flow cytometry analysis (reference value: 0.3 %); type: functional
[10] = system: MCF7; assay: Induction of apoptosis in human MCF7 cells assessed as viable cells at 0.4 uM incubated for 48 hrs by annexin V-FITC and propidium iodide staining based flow cytometry analysis (reference value: 87.7 %); type: functional; details: read-out: Activity
[11] = system: A549; assay: Antiproliferative activity against human A549 cells assessed as reduction in cell viability incubated for 72 hrs by SRB assay; type: functional, cell-based; details: A549, 72 h
Procedure, shortened: (§3)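 Cell lines grown at 37 °C in 5% CO₂: A549 in RPMI1640, MCF-7 in DMEM, each with 10% FBS plus penicillin/streptomycin/amphotericin B. Cells exposed to a range of compound concentrations for 72 h, then TCA-fixed and SRB-stained. Growth inhibition = 100 − 100×(OD sample − OD day 0)/(OD negative control − OD day 0). IC50 from non-linear regression of percent growth against concentration.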

[12] = system: MCF7; assay: Induction of apoptosis in human MCF7 cells assessed as late apoptotic cells at 0.8 uM incubated for 48 hrs by annexin V-FITC and propidium iodide staining based flow cytometry analysis (reference value: 9.2 %); type: functional
[13] = system: MCF7; assay: Induction of apoptosis in human MCF7 cells assessed as nuclear fragmentation at 0.2 to 0.8 uM incubated for 48 hrs by Hoechst 33342 staining based fluorescence microscopic analysis; type: functional, cell-based; details: dose microM 0.2-0.8, time 48.0 hrs; procedure, shortened: as §2
[14] = system: HCT-116; assay: Antiproliferative activity against human HCT-116 cells assessed as reduction in cell viability incubated for 72 hrs by SRB assay; type: functional, cell-based; details: HCT-116, 72 h
[15] = system: MCF7; assay: Antiproliferative activity against human MCF7 cells assessed as reduction in cell viability incubated for 72 hrs by SRB assay; type: functional, cell-based; details: MCF7, 72 h; procedure, shortened: as §3
[16] = system: MCF7; assay: Induction of apoptosis in human MCF7 cells assessed as late apoptotic cells at 0.4 uM incubated for 48 hrs by annexin V-FITC and propidium iodide staining based flow cytometry analysis (reference value: 9.2 %); type: functional
[17] = system: L02; assay: Cytotoxicity against human L02 cells assessed as reduction in cell viability incubated for 72 hrs by SRB assay; type: cell-based; details: L02, 72 h; procedure, shortened: as §1

pIC50 [4]: 9.32
pIC50 [11]: 5.51
pIC50 [14]: 6.48
pIC50 [15]: 6.66
SMILES: COc1ncc(-c2ccc3ncnc(Nc4cnn(CCO)c4)c3c2)cc1NS(=O)(=O)c1ccc(F)cc1F
Activity [1]: 20.6%
pIC50 [2]: 4.71
inhibition [3]: Active
viability at 0.8 µM [5]: 70.3%
Activity [6]: 4.8%
Activity [7]: Active
inhibition [8]: Dose-dependent effect
Activity [9]: 2.2%
viability at 0.4 µM [10]: 70%
Activity [12]: 22.7%
Activity [13]: Active
Activity [16]: 23.6%
pIC50 [17]: 4.22

Reference: ChEMBL document CHEMBL4665651, “Design, synthesis, and biological evaluation of some novel 4-aminoquinazolines as Pan-PI3K inhibitors” (Bioorg Med Chem, 2019)
